Measurements of several laboratories.
Target: Mitogen-activated protein kinase kinase kinase 14 (MAP3K14, Homo sapiens, UniProt Q99558)

Nc1cnc(N2CCc3cc(S(=O)(=O)Nc4c(F)cc(Cl)cc4F)cc(N4CCCC4=O)c32)nc1
remaining binding (cell-free assay, competition with immobilised ligand; 1 µM): 75%

CC1CCCN1c1nccc(-c2cnn3ncccc23)n1 (centres unmarked)
remaining binding (binding, competition with immobilised ligand; 1 µM): 100%

CC(=O)N1CCC(c2ccc(C(=O)NC(=N)N)cc2C(F)(F)F)CC1
remaining binding (cell-free assay, competition with immobilised ligand; 1 µM): 100%

C[C@H]1CCN(c2nccc(-c3cnn4ncccc34)n2)C1
remaining binding (binding, competition with immobilised ligand; 1 µM): 82%

C[C@@H](c1ccc(-n2cnc3c(N)ncnc32)cc1)N1CCc2nn(C)c(Cc3ccccc3)c2C1=O
remaining binding (binding, competition with immobilised ligand; 0.1 µM): 100%

CN(CCCC(F)(F)F)c1nccc(-c2cnn3ncccc23)n1
remaining binding (binding, competition with immobilised ligand; 1 µM): 100%

Cc1cnc(Nc2ccc(C(=O)N3CCC(N4CCCC4)CC3)cc2)nc1-c1cc2ccccc2s1
remaining binding (binding, competition with immobilised ligand; 1 µM): 100%

N[C@@H]1CCN(c2nccc(-c3cnn4ncccc34)n2)C1
remaining binding (binding; 1 µM): 91%

C=CC(=O)N1CCC(C(=O)NCC(=O)N2CCN(c3nc(-c4cnc(N)nc4C(F)F)nc(N4CCOCC4)n3)CC2)CC1
remaining binding (binding, competition with immobilised ligand; 1 µM): 89%

COc1cnc(Nc2cccc(S(N)(=O)=O)c2)nc1N1CCN(c2ccccc2)CC1
remaining binding (binding, competition with immobilised ligand; 1 µM): 96%

CN1CCN(c2cnc3c(C4CCN(C(=O)c5ccc(OC(F)(F)F)cc5N)CC4)ncnc3c2)CC1
remaining binding (cell-free assay, competition with immobilised ligand; 1 µM): 100%

F[C@@H]1CCN(c2nccc(-c3cnn4ncccc34)n2)C1
remaining binding (binding; 1 µM): 100%

Cc1noc([C@H]2C[C@@H](c3ccc(C(F)(F)F)cc3)CN(C(=O)N3CCS(=O)(=O)C3)C2)n1
remaining binding (cell-free assay, competition with immobilised ligand; 1 µM): 91%

O=C(Nc1c[nH]nc1C(=O)NC1CCNCC1)c1cc(F)cc(F)c1
remaining binding (binding, competition with immobilised ligand; 1 µM): 100%

FC(F)(F)Oc1cccc(-c2cnc3ccc(-c4ccncc4)nn23)c1
remaining binding (cell-free assay, competition with immobilised ligand; 5 µM): 37%

CCCCN(CCCC)C(=O)CN1C[C@H](c2cc(OC)c3c(c2)OCO3)[C@@H](C(=O)O)[C@@H]1CC(C)(C)CCC
remaining binding (cell-free assay, competition with immobilised ligand; 1 µM): 100%

O=C(c1ccc(Nc2ncc(Cl)c(-c3ccc(Cl)s3)n2)cc1)N1CCC(N2CCCC2)CC1
remaining binding (binding, competition with immobilised ligand; 1 µM): 22%

COc1ncc2cc3ccccc3nc2c1C#N
remaining binding (cell-free assay, competition with immobilised ligand; 5 µM): 76%

CNCc1ccccc1-c1csc([C@@H](C)Nc2nc(C)nc3cc(OC)c(OC)cc23)c1
remaining binding (cell-free assay, competition with immobilised ligand; 1 µM): 93%

c1cnn2ncc(-c3ccnc(N4CCC45COC5)n3)c2c1
remaining binding (binding, competition with immobilised ligand; 1 µM): 44%
